Laboratory results published in ChEMBL document CHEMBL2396583, “Synthesis and anticancer activity of aminodihydroquinoline analogs: identification of novel proapoptotic agents” (Bioorg Med Chem Lett, 2013).
Active and inactive are the calls of the source. The rule behind the calls is not given here.

Legend:
[1] = test system: MDA-MB-231; experiment: Cytotoxicity against human MDA-MB-231 cells assessed as viable cells at 1 uM after 72 hrs by MTT assay in absence of serum relative to control; type: functional; conditions: MDA-MB-231, 72 h, read-out: Activity
Outline: (§1)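 MDA-MB-231 cells were seeded at 5000 per well in serum-containing medium and dosed the next day, with or without serum, at the stated concentrations (1 and 5 µM in the serum-free figure). After 72 h, MTT was added, formazan was dissolved in DMSO and absorbance read at 595 nm. Six wells per condition; viability expressed as % of DMSO control.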

[2] = test system: MDA-MB-231; experiment: Cytotoxicity against human MDA-MB-231 cells assessed as viable cells at 5 uM after 72 hrs by MTT assay in absence of serum relative to control; type: functional; conditions: MDA-MB-231, 72 h, read-out: Activity; outline: as §1
[3] = test system: MDA-MB-231; experiment: Cell cycle arrest in human MDA-MB-231 cells assessed as accumulation at subG1 phase at 5 uM after 72 hrs by propidium iodide staining-based flow cytometric analysis in presence of serum (reference value: 1.99%); type: functional
[4] = test system: MDA-MB-231; experiment: Cell cycle arrest in human MDA-MB-231 cells assessed as accumulation at S phase at 5 uM after 72 hrs by propidium iodide staining-based flow cytometric analysis in presence of serum (reference value: 14.49%); type: functional
[5] = test system: MDA-MB-231; experiment: Cell cycle arrest in human MDA-MB-231 cells assessed as accumulation at S phase at 5 uM after 72 hrs by propidium iodide staining-based flow cytometric analysis in absence of serum (reference value: 6.19%); type: functional
[6] = test system: MDA-MB-231; experiment: Cytotoxicity against human MDA-MB-231 cells assessed as cell viability after 72 hrs by MTT assay in absence of serum; type: functional, cell-based; conditions: MDA-MB-231, 72 h; outline: as §1
[7] = test system: MDA-MB-231; experiment: Cell cycle arrest in human MDA-MB-231 cells assessed as accumulation at subG1 phase at 5 uM after 72 hrs by propidium iodide staining-based flow cytometric analysis in absence of serum (reference value: 2.15%); type: functional
[8] = test system: MDA-MB-231; experiment: Cell cycle arrest in human MDA-MB-231 cells assessed as accumulation at G2/M phase at 5 uM after 72 hrs by propidium iodide staining-based flow cytometric analysis in absence of serum (reference value: 6.53%); type: functional
[9] = test system: MDA-MB-231; experiment: Cell cycle arrest in human MDA-MB-231 cells assessed as accumulation at G2/M phase at 5 uM after 72 hrs by propidium iodide staining-based flow cytometric analysis in presence of serum (reference value: 15.82%); type: functional
[10] = test system: MDA-MB-231; experiment: Cytotoxicity against human MDA-MB-231 cells assessed as decrease in cell viability at 1 to 5 uM after 72 hrs by MTT assay in presence of serum; type: functional, cell-based; outline: as §1
[11] = test system: MDA-MB-231; experiment: Cell cycle arrest in human MDA-MB-231 cells assessed as accumulation at G0/G1 phase at 5 uM after 72 hrs by propidium iodide staining-based flow cytometric analysis in absence of serum (reference value: 84.87%); type: functional
[12] = test system: MDA-MB-231; experiment: Cell cycle arrest in human MDA-MB-231 cells assessed as accumulation at G0/G1 phase at 5 uM after 72 hrs by propidium iodide staining-based flow cytometric analysis in presence of serum (reference value: 67.16%); type: functional

| SMILES | viability at 1 µM [1] [%] | viability at 5 µM [2] [%] | IC50 [6] [µM] | other results |
| --- | --- | --- | --- | --- |
| CCCNC1=Nc2ccc(Cl)cc2C(C)(C)C1 | 90.7 | 82.4 |  |  |
| NC1=Nc2ccccc2C(c2ccccc2)C1 (stereo not given) | 86.6 | 86.3 |  |  |
| CCNC1=Nc2ccc(Cl)cc2C(C)(C)C1 | 89.7 | 85.1 |  |  |
| CC1(C)CC(=O)Nc2ccc(Cl)cc21 | 82.3 | 81.7 |  |  |
| CC1(C)CC(=S)Nc2ccc(Cl)cc21 | 85.7 | 94.3 |  |  |
| CN(C)CCCNC1=Nc2ccc(Cl)cc2C(C)(C)C1 | 54.1 | 38 | 2.1 | Activity [3]: 1.53%; Activity [4]: 14.76%; Activity [5]: 5.61%; Activity [7]: 7.63%; Activity [8]: 4.73%; Activity [9]: 19.22%; Activity [10]: Active; Activity [11]: 81.6%; Activity [12]: 64.06% |
| CC1(C)CC(NCc2ccccc2)=Nc2ccc(Cl)cc21 | 88.8 | 68.1 |  |  |
| CC1(C)CC(NCCCCO)=Nc2ccc(Cl)cc21 | 87.6 | 84.8 |  |  |
| CNC1=Nc2ccc(Cl)cc2C(C)(C)C1 | 91.9 | 92.3 |  |  |
| CC1(C)CC(N)=Nc2ccc(Cl)cc21 | 80.5 | 81 |  |  |
| CC1(C)CC(NCCCO)=Nc2ccc(Cl)cc21 | 84.5 | 84.2 |  |  |
| CN(C)CCNC1=Nc2ccc(Cl)cc2C(C)(C)C1 | 66.9 | 50.8 | 7 |  |
| CN(C)CCCNC1=Nc2cc(Cl)ccc2C(C)(C)C1 | 68.4 | 46.3 | 4 |  |
| CN(C)CCCNC1=Nc2cccc(Cl)c2C(C)(C)C1 | 60.5 | 43.9 | 4.8 |  |
| CC1(C)CC(NCCCN2CCOCC2)=Nc2ccc(Cl)cc21 | 91.4 | 70.3 |  |  |
| CCN(CC)CCCNC1=Nc2ccc(Cl)cc2C(C)(C)C1 | 53.3 | 36.1 | 2 | Activity [3]: 1.64%; Activity [4]: 15.44%; Activity [5]: 4.48%; Activity [7]: 4.77%; Activity [8]: 4.27%; Activity [9]: 20.48%; Activity [10]: Active; Activity [11]: 86.24%; Activity [12]: 61.75% |
